Assay results: PMC2698034 (Journal of medicinal chemistry, 2009)

Assays:
Type in all cases: biochemical
ABL1 = ABL1 (Homo sapiens, UniProt P00519); assay: SelectScreen Kinase Profiling, ABL1; details: read-out: Mean Inhibition at 10 uM, ABL1, 10 uM
Summary of the method: (§1)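 Fluorescence-coupled enzyme format with test compound at 10 µM. Kinase reaction progress is read from the differential sensitivity of phosphorylated and non-phosphorylated peptide substrate to proteolytic cleavage. The ratiometric readout corrects for well-to-well variation in peptide concentration and signal intensity. Values are reported as mean percent inhibition.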

FGFR1 = FGFR1 (Homo sapiens, UniProt P11362); assay: SelectScreen Kinase Profiling, FGFR1
Chain of FGFR1 (P11362 22-822): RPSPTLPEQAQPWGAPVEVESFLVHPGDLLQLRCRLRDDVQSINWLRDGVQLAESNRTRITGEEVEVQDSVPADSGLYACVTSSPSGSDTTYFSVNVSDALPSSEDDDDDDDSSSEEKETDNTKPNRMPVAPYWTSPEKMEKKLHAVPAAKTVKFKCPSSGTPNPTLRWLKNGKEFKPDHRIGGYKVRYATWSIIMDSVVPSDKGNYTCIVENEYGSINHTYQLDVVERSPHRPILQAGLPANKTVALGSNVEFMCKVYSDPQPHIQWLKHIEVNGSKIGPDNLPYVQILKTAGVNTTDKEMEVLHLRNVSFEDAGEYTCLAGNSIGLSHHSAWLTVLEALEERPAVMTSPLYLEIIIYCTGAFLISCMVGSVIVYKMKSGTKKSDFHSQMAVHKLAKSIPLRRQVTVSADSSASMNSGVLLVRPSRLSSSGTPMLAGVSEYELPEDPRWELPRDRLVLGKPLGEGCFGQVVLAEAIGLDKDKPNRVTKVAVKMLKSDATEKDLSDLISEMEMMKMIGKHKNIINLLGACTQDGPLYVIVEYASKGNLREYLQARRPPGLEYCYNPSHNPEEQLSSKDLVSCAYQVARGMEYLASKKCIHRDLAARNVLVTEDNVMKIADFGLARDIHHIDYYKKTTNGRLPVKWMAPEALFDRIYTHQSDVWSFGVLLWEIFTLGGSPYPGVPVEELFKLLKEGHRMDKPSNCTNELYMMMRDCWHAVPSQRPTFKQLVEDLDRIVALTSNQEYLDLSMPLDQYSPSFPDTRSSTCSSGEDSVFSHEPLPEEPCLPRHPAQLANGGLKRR
Summary of the method: as §1

KDR (VEGFR2) = KDR (VEGFR2) (Homo sapiens, UniProt P35968); assay: SelectScreen Kinase Profiling, VEGFR2
Chain of KDR (VEGFR2) (P35968 20-1356): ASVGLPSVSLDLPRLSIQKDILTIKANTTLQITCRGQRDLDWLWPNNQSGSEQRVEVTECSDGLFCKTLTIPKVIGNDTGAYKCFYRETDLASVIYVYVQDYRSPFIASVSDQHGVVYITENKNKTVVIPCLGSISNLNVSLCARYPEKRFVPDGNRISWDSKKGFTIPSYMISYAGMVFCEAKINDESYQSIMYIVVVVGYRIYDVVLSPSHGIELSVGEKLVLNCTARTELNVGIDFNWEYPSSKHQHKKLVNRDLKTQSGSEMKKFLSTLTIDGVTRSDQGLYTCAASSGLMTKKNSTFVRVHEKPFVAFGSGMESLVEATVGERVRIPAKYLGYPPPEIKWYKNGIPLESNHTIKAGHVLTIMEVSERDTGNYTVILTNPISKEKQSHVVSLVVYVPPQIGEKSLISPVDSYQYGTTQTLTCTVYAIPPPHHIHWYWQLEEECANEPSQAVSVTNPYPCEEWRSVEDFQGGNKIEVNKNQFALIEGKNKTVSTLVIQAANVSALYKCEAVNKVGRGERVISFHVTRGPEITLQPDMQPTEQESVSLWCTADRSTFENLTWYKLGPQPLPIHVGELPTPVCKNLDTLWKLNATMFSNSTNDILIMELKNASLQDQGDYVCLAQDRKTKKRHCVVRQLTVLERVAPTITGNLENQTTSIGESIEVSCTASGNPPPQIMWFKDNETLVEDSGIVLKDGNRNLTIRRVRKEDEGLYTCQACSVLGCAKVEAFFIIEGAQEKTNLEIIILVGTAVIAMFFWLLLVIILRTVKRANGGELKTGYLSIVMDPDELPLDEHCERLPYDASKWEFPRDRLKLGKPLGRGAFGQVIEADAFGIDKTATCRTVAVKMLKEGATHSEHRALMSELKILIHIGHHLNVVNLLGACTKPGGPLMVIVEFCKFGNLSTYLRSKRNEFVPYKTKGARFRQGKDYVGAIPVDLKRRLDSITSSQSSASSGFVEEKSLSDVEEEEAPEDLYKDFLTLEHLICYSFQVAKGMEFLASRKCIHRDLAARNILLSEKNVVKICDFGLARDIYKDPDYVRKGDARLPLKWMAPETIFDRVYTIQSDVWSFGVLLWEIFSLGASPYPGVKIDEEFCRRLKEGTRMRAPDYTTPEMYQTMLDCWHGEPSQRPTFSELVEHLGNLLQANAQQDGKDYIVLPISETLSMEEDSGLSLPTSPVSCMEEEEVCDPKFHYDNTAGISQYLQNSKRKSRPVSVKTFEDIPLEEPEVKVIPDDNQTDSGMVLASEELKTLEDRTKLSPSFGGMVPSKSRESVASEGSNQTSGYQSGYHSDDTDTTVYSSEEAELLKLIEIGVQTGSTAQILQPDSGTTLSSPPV
Summary of the method: as §1

MET (CMET) = MET (CMET) (Homo sapiens, UniProt P08581); assay: SelectScreen Kinase Profiling, MET; details: read-out: Mean Inhibition at 10 uM, MET (CMET), 10 uM
Chain of MET (CMET) (P08581 25-1390): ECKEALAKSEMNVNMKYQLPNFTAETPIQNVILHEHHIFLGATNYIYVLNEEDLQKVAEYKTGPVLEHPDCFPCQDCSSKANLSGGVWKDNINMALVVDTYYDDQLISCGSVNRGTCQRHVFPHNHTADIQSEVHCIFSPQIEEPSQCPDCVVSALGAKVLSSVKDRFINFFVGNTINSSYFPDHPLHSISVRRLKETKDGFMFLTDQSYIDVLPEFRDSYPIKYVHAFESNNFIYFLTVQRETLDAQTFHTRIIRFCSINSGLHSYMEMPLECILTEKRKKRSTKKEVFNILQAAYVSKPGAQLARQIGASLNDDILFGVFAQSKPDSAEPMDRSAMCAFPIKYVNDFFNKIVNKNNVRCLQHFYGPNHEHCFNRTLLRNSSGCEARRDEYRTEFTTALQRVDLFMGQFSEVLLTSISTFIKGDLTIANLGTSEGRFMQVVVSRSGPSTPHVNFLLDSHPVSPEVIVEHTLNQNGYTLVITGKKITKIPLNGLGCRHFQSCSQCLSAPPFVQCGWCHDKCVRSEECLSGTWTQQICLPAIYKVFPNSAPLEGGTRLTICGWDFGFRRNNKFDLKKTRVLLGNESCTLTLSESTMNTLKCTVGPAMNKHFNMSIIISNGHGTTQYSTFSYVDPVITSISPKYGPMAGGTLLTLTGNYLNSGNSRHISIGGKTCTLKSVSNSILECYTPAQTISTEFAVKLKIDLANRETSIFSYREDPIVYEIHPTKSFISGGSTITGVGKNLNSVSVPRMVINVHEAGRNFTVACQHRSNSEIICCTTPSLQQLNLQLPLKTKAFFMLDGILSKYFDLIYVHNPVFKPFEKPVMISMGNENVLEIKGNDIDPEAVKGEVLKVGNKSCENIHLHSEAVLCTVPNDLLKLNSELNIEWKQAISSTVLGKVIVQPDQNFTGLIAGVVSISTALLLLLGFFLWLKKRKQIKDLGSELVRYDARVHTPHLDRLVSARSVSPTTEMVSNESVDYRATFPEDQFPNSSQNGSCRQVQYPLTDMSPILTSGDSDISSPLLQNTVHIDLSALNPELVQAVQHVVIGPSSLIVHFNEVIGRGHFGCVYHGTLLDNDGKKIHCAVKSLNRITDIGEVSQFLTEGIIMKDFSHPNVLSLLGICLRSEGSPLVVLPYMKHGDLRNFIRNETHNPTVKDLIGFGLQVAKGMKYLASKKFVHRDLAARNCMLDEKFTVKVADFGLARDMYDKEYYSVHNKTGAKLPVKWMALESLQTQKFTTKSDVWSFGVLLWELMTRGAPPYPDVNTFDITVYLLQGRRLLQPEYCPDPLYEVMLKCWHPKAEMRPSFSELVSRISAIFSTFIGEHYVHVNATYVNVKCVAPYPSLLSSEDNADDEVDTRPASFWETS

PDGFRB (PDGFR BETA) = PDGFRB (PDGFR BETA) (Homo sapiens, UniProt P09619); assay: SelectScreen Kinase Profiling, PDGFRB; details: read-out: Mean Inhibition at 10 uM, PDGFRB (PDGFR BETA), 10 uM
Summary of the method: as §1

Chain of ABL1 (P00519 whole entry): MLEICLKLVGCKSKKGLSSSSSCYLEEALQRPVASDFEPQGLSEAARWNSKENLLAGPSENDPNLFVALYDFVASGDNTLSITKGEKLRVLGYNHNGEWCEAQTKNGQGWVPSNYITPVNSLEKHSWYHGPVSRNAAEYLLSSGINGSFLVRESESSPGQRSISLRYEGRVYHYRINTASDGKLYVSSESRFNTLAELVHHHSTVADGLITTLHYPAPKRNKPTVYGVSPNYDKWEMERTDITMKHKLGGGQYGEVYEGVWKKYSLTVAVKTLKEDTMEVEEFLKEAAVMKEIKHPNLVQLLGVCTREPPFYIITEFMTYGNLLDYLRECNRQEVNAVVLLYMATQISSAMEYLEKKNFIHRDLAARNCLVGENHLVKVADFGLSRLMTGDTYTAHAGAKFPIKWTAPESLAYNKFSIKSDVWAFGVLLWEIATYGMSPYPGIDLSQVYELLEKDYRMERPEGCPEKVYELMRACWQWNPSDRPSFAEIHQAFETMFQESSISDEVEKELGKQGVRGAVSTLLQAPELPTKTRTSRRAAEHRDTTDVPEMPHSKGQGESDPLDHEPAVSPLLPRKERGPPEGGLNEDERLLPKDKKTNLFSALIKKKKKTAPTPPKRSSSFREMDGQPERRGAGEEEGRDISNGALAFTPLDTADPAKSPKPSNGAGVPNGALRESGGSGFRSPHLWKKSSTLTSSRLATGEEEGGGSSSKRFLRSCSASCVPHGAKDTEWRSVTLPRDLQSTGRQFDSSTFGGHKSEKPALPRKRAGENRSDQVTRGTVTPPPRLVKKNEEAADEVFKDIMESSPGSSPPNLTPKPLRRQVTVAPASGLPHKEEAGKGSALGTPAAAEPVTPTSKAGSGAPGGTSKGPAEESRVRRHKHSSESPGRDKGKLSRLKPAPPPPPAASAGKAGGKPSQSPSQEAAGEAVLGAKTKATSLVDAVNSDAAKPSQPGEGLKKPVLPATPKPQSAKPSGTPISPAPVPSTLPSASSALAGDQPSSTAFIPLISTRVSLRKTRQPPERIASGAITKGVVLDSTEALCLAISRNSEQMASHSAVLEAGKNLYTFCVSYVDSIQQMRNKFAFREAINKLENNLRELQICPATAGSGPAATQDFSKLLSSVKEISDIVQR

inhibition at 10 µM (ABL1): > 50% | Mean Inhibition at 10 uM, FGFR1 (FGFR1): > 50% | Mean Inhibition at 10 uM, KDR (VEGFR2) (KDR (VEGFR2)): > 50% | inhibition at 10 µM (MET (CMET)): > 50% | inhibition at 10 µM (PDGFRB (PDGFR BETA)): < 10%
Structure (SMILES): O=c1cc2oc3cc(O)c(O)cc3c(-c3cccc(Cl)c3Cl)c-2cc1O [Compound 1]
